Drawing on ChEMBL document CHEMBL1126724, “Multiple binding modes for the receptor-bound conformations of cyclic AII agonists” (J Med Chem, 1993), this text covers IC50 and EC50 for 22 compounds.

pEC50: −log10 of the molar value. *1 amine or outer side, *2 acyl side, *3 side chain or, on linkers, in order; H or OH if unused. Where a SMILES comes first, the peptide text is derived from it. Bridges are numbered along the chain shown (N, C = ends). Roman numbers before positions name the chains, in order. [ ]: non-standard residue; d: D form. Pro(4R-SH) = O=C([C@@H]1C[C@@H](S[*:3])CN1[*:1])[*:2]; Pro(4S-SH) = O=C([C@@H]1C[C@H](S[*:3])CN1[*:1])[*:2]; hCys = N[C@@H](CCS)C(=O)O; Orn = NCCC[C@H](N)C(=O)O; Sar = CNCC(=O)O

For experiment [1], the target named is T1, Angiotensin II receptor (AT-1) type-1 (Rattus norvegicus, UniProt P29089+P25095).
T1 sequence (P29089 whole entry): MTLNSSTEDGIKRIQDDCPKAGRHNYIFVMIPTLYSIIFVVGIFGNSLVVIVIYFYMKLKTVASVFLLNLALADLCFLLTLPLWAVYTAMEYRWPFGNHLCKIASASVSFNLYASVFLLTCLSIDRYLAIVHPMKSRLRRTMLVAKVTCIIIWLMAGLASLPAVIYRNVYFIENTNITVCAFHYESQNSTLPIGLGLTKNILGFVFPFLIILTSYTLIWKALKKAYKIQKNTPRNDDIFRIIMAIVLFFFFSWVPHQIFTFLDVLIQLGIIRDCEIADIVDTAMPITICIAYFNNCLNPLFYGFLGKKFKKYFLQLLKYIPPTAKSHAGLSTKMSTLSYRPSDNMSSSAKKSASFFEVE
T1 sequence (P25095 whole entry): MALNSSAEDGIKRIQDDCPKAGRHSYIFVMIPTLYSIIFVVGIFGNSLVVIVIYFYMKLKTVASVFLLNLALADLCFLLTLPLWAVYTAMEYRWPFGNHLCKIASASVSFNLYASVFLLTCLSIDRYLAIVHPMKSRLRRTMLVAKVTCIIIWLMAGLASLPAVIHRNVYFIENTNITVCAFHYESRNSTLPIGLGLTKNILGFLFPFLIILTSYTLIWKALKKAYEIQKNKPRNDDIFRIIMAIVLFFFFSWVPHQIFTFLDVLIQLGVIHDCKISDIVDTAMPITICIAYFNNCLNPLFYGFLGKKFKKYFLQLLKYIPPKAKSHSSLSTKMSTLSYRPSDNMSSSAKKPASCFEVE
As to the kind of experiment: In vitro binding affinity to the angiotensin II receptor, type 1 in rat liver. Summed up:
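Buffer: 50 mM NaH2PO4 pH 7.1 with 100 μM bacitracin, 0.2% BSA, 100 mM NaCl, 10 mM MgCl2, 1 mM EGTA. Incubated 1 h at 25 °C, then filtered, and filters counted. IC50 from weighted nonlinear regression to the mass action equation.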

The species entered for experiment [2] is Oryctolagus cuniculus. Nature of the experiment: Agonist efficacy assessed from contractile responses on rabbit aorta (AT1). The format is functional. An outline of the steps:
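Rabbit thoracic aortic rings held in 20-mL baths of Krebs-bicarbonate at 37 °C, gassed with 5% CO2 in oxygen. Resting tension 4.0 g, 90-min equilibration. Peptides added cumulatively until maximal response. EC50 read graphically from the curves as the concentration giving 50% of maximal contraction.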

In general, IC50 refers to the midpoint of a concentration-inhibition curve. Read a low IC50 as inhibition by little substance. In turn, `CNCC(=O)N[C@@H](CCCN=C(N)N)C(=O)N[C@H]1CSSC[C@@H](C(=O)O)NC(=O)[C@@H]2CCCN2C(=O)[C@H](Cc2c[nH]cn2)NC(=O)[C@H](C(C)C)NC(=O)[C@H](Cc2ccc(O)cc2)NC1=O` (H-[Sar]RCYVHPC-OH; disulfide 3-8) returned an IC50 in experiment [1] of 0.52 µM.
What is called pEC50 is −log10 of the EC50, conventionally taken in molar units. High values mean a small EC50, low ones a large EC50. For H-DRVYIHPFHL-OH, the IC50 in experiment [1] came to 0.3 µM. In experiment [2], this compound had a pEC50 below 5.00.
The corresponding values for `CNCC(=O)N[C@@H](CCCN=C(N)N)C(=O)N[C@H]1CCSS[C@@H]2C[C@@H](C(=O)N[C@@H](Cc3c[nH]cn3)C(=O)N3CCC[C@H]3C(=O)N[C@@H](Cc3ccccc3)C(=O)O)N(C2)C(=O)[C@H](Cc2ccc(O)cc2)NC1=O` (H-[Sar]R[hCys]Y[Pro(4R-SH)]HPF-OH; disulfide 3-5) are 0.0013 µM and 7.89.
The compound `CNCC(=O)N[C@@H](CCCNC(=N)N)C(=O)N[C@H]1CCSSCC[C@@H](C(=O)N[C@@H](Cc2cnc[nH]2)C(=O)N2CCC[C@H]2C(=O)N[C@@H](Cc2ccccc2)C(=O)O)NC(=O)[C@H](Cc2ccc(O)cc2)NC1=O` (H-[Sar]R[hCys]Y[hCys]HPF-OH; disulfide 3-5) registered an IC50 in experiment [1] of 0.0013 µM.
`CC[C@H](C)[C@H](NC(=O)[C@H](Cc1ccc(O)cc1)NC(=O)[C@@H](NC(=O)[C@H](CCCNC(=N)N)NC(=O)[C@@H](N)CC(=O)O)C(C)C)C(=O)N[C@@H](Cc1cnc[nH]1)C(=O)N1CCC[C@H]1C(=O)N[C@@H](Cc1ccccc1)C(=O)O` [ANGIOTENSIN II] gave a pEC50 in experiment [2] of 8.60.
Compound `CNCC(=O)N[C@@H](CCCN=C(N)N)C(=O)N[C@H]1CSSC[C@@H](C(=O)N[C@@H](Cc2ccccc2)C(=O)O)NC(=O)[C@H](Cc2c[nH]cn2)NC(=O)[C@H](C(C)C)NC(=O)[C@H](Cc2ccc(O)cc2)NC1=O` (H-[Sar]RCYVHCF-OH; disulfide 3-7) returned a half-maximal inhibitory concentration (IC50) in experiment [1] of 1.23 µM.
In the case of `CC[C@H](C)[C@H](NC(=O)[C@H](Cc1ccc(O)cc1)NC(=O)[C@@H](NC(=O)[C@@H](N)CCCN=C(N)N)C(C)C)C(=O)N[C@@H](Cc1c[nH]cn1)C(=O)N1CCC[C@H]1C(=O)N[C@@H](Cc1ccccc1)C(=O)O` [ANGIOTENSIN III], in experiment [1], the IC50 was determined as 0.00557 µM. In experiment [2], this compound gave a pEC50 of 7.49.
On to `CNCC(=O)N[C@@H](CCCN=C(N)N)C(=O)N1C[C@@H]2C[C@H]1C(=O)N[C@@H](Cc1ccc(O)cc1)C(=O)N[C@H](C(=O)N[C@@H](Cc1c[nH]cn1)C(=O)N1CCC[C@H]1C(=O)N[C@@H](Cc1ccccc1)C(=O)O)CSS[C@H]1C[C@@H](C(=O)N[C@@H](Cc3ccc(O)cc3)C(=O)N[C@H](C(=O)N[C@@H](Cc3c[nH]cn3)C(=O)N3CCC[C@H]3C(=O)N[C@@H](Cc3ccccc3)C(=O)O)CSS2)N(C(=O)[C@H](CCCN=C(N)N)NC(=O)CNC)C1` (I: H-[Sar]R[Pro(4S-SH)]YCHPF-OH / II: H-[Sar]R[Pro(4S-SH)]YCHPF-OH; disulfide I:3-II:5, I:5-II:3), for which the 50% inhibitory concentration (IC50) in experiment [1] was 0.11 µM. This compound also gave a pEC50 in experiment [2] of 6.06.
The corresponding values for `CNCC(=O)N[C@@H](CCCN=C(N)N)C(=O)N1C[C@@H]2C[C@H]1C(=O)N[C@@H](Cc1ccc(O)cc1)C(=O)N[C@H](C(=O)N[C@@H](Cc1c[nH]cn1)C(=O)N1CCC[C@H]1C(=O)N[C@@H](Cc1ccccc1)C(=O)O)CSSC[C@H](C(=O)N[C@H](Cc1c[nH]cn1)C(=O)N1CCC[C@@H]1C(=O)N[C@H](Cc1ccccc1)C(=O)O)NC(=O)[C@@H](Cc1ccc(O)cc1)NC(=O)[C@H]1C[C@H](CN1C(=O)[C@@H](CCCN=C(N)N)NC(=O)CNC)SS2` are 0.19 µM and 6.34.
In the case of `CNCC(=O)N[C@@H](CCCN=C(N)N)C(=O)N[C@H]1CSSCC[C@@H](C(=O)N[C@@H](Cc2c[nH]cn2)C(=O)N2CCC[C@H]2C(=O)N[C@@H](Cc2ccccc2)C(=O)O)NC(=O)[C@H](Cc2ccc(O)cc2)NC1=O` (H-[Sar]RCY[hCys]HPF-OH; disulfide 3-5), in experiment [1], the IC50 amounted to 0.0026 µM.
Same read-out and setting: as for `CNCC(=O)N[C@@H](CCCN=C(N)N)C(=O)N[C@H]1CCC(=O)NCCCC[C@@H](C(=O)N[C@@H](Cc2c[nH]cn2)C(=O)N2CCC[C@H]2C(=O)N[C@@H](Cc2ccccc2)C(=O)O)NC(=O)[C@H](Cc2ccc(O)cc2)NC1=O` (H-[Sar]REYKHPF-OH; lactam 3-5), the figure is 0.089 µM.
`CNCC(=O)N[C@@H](CCCN=C(N)N)C(=O)N[C@H]1CCSSCC[C@@H](C(=O)N[C@@H](Cc2c[nH]cn2)C(=O)N2CCC[C@H]2C(=O)N[C@@H](Cc2ccccc2)C(=O)O)NC(=O)[C@H](Cc2ccc(O)cc2)NC1=O` (H-[Sar]R[hCys]Y[hCys]HPF-OH; disulfide 3-5) had a pEC50 in experiment [2] of 8.49.
In turn, `CNCC(=O)N[C@@H](CCCN=C(N)N)C(=O)N[C@H]1CC(=O)NCCCC[C@@H](C(=O)N[C@@H](Cc2c[nH]cn2)C(=O)N2CCC[C@H]2C(=O)N[C@@H](Cc2ccccc2)C(=O)O)NC(=O)[C@H](Cc2ccc(O)cc2)NC1=O` (H-[Sar]RDYKHPF-OH; lactam 3-5) displayed an IC50 in experiment [1] of 0.012 µM. For the same compound, the pEC50 in experiment [2] is 7.28.
`CNCC(=O)N[C@@H](CCCN=C(N)N)C(=O)N1C[C@@H]2C[C@H]1C(=O)N[C@@H](Cc1ccc(O)cc1)C(=O)N[C@H](C(=O)N[C@@H](Cc1c[nH]cn1)C(=O)N1CCC[C@H]1C(=O)N[C@@H](Cc1ccccc1)C(=O)O)CCSS2` (H-[Sar]R[Pro(4S-SH)]Y[hCys]HPF-OH; disulfide 3-5) gave a concentration for half-maximal inhibition (IC50) in experiment [1] of 0.51 µM. In experiment [2], this compound gave a negative-log EC50 (pEC50) of 6.36.
In turn, `CNCC(=O)N[C@@H](CCCN=C(N)N)C(=O)N[C@H]1CSSC[C@@H](C(=O)N[C@@H](Cc2c[nH]cn2)C(=O)N2CCC[C@H]2C(=O)N[C@@H](Cc2ccccc2)C(=O)O)NC(=O)[C@H](Cc2ccc(O)cc2)NC1=O` (H-[Sar]RCYCHPF-OH; disulfide 3-5) registered an IC50 in experiment [1] of 0.0076 µM.
Take `CNCC(=O)N[C@@H](CCCN=C(N)N)C(=O)N[C@H]1CCSS[C@H]2C[C@@H](C(=O)N[C@@H](Cc3c[nH]cn3)C(=O)N3CCC[C@H]3C(=O)N[C@@H](Cc3ccccc3)C(=O)O)N(C2)C(=O)[C@H](Cc2ccc(O)cc2)NC1=O` (H-[Sar]R[hCys]Y[Pro(4S-SH)]HPF-OH; disulfide 3-5): the IC50 in experiment [1] stood at 0.11 µM. Further, the pEC50 in experiment [2] was 6.16.
The corresponding values for `CNCC(=O)N[C@@H](CCCN=C(N)N)C(=O)N[C@H]1CSS[C@@H]2C[C@@H](C(=O)N[C@@H](Cc3c[nH]cn3)C(=O)N3CCC[C@H]3C(=O)N[C@@H](Cc3ccccc3)C(=O)O)N(C2)C(=O)[C@H](Cc2ccc(O)cc2)NC1=O` (H-[Sar]RCY[Pro(4R-SH)]HPF-OH; disulfide 3-5) are 0.018 µM and 6.80.
In the case of `CNCC(=O)N[C@@H](CCCN=C(N)N)C(=O)N1C[C@H]2C[C@H]1C(=O)N[C@@H](Cc1ccc(O)cc1)C(=O)N[C@H](C(=O)N[C@@H](Cc1c[nH]cn1)C(=O)N1CCC[C@H]1C(=O)N[C@@H](Cc1ccccc1)C(=O)O)CSS2` (H-[Sar]R[Pro(4R-SH)]YCHPF-OH; disulfide 3-5), in experiment [1], the IC50 is 0.087 µM.
On the same count and under the same terms, as for `CNCC(=O)N[C@@H](CCCN=C(N)N)C(=O)N[C@H]1CC(=O)NCCC[C@@H](C(=O)N[C@@H](Cc2c[nH]cn2)C(=O)N2CCC[C@H]2C(=O)N[C@@H](Cc2ccccc2)C(=O)O)NC(=O)[C@H](Cc2ccc(O)cc2)NC1=O` (H-[Sar]RDY[Orn]HPF-OH; lactam 3-5), the figure is 0.683 µM; as for `CNCC(=O)N[C@@H](CCCN=C(N)N)C(=O)N[C@H](C(=O)N[C@@H](Cc1ccc(O)cc1)C(=O)N[C@H]1CSSC[C@@H](C(=O)O)NC(=O)[C@@H]2CCCN2C(=O)[C@H](Cc2c[nH]cn2)NC1=O)C(C)C` (H-[Sar]RVYCHPC-OH; disulfide 5-8), 1.2 µM; as for `CNCC(=O)N[C@@H](CCCN=C(N)N)C(=O)N[C@H]1CSSC[C@@H](C(=O)N[C@@H](Cc2c[nH]cn2)C(=O)N2CCC[C@H]2C(=O)N[C@@H](Cc2ccccc2)C(=O)O)NC(=O)[C@H](Cc2ccc(O)cc2)NC(=O)[C@@H](NC(=O)[C@H](CCCN=C(N)N)NC(=O)CNC)CSSC[C@@H](C(=O)N[C@@H](Cc2c[nH]cn2)C(=O)N2CCC[C@H]2C(=O)N[C@@H](Cc2ccccc2)C(=O)O)NC(=O)[C@H](Cc2ccc(O)cc2)NC1=O` (I: H-[Sar]RCYCHPF-OH / II: H-[Sar]RCYCHPF-OH; disulfide I:3-II:5, I:5-II:3), 0.028 µM.
Same read-out and setting: with `CNCC(=O)N[C@@H](CCCN=C(N)N)C(=O)N[C@H]1CSS[C@H]2C[C@@H](C(=O)N[C@@H](Cc3c[nH]cn3)C(=O)N3CCC[C@H]3C(=O)N[C@@H](Cc3ccccc3)C(=O)O)N(C2)C(=O)[C@H](Cc2ccc(O)cc2)NC1=O` (H-[Sar]RCY[Pro(4S-SH)]HPF-OH; disulfide 3-5) the figure was 0.062 µM.
